Published values gathered from unrelated publications.
Compare with care: the assays were run in different laboratories.
Organism: Plasmodium falciparum
Observed: parasite growth

Structure (SMILES)	test	test system	setting	EC50 [nM]
Cn1cc(-c2cnc3[nH]cc(-c4cn(Cc5cccc(F)c5F)nn4)c3c2)cn1	–	3D7	72 h, blood stage	599
CCn1cc(C(N)=O)c(=O)c2cc(F)c(N3CCC(C)CC3)cc21	–	3D7	72 h, blood stage	390
O=C(Nc1ccc(CNc2ncnc3ccccc23)cc1)c1ccc(Cl)c(F)c1	–	3D7	72 h, blood stage	1510
CCn1cc(-c2nc(C)no2)c(=O)c2cc(F)c(N3CCN(C(C)=O)CC3)cc21	–	3D7	72 h, blood stage	> 10000
CN1CCN(c2ncc(-c3ccc4c(Nc5ccc(OCc6cccc(F)c6)c(Cl)c5)ccnc4c3)cn2)CC1	–	D6	drug-resistant strain, blood stage	26
CCOC(=O)c1c(NC(=O)c2ccccc2)sc2c(O)c(CCN(C)C)ccc12	–	3D7	48 h, blood stage	≤ 200
CCn1cc(-c2nc(C)no2)c(=O)c2cc(F)c(N3CCC(Cc4ccccc4)CC3)cc21	–	3D7	blood stage	32.1
CNS(=O)(=O)c1ccccc1Nc1nc(Nc2ccc(N3CCOCC3)cc2OC)ncc1Br	–	3D7	72 h, blood stage	282
CC(C)(C)OC(=O)Nc1ccc2c(Nc3ccc(OCc4cccc(F)c4)c(Cl)c3)ccnc2c1	–	D6	drug-resistant strain, blood stage	50
COc1ccc(CNc2nc(-c3ccc(C(=O)O)nc3)nc3sc4c(c23)CCCC4)cc1Cl	–	3D7	72 h, blood stage	1590
CCn1cc(C(=O)N2CCN(C)CC2)c(=O)c2cc(F)c(N3CCC(C)CC3)cc21	–	3D7	72 h, blood stage	> 10000
COc1ccc(Nc2ccnc3cc(-c4ccc(S(=O)(=O)N5CCN(C)CC5)cc4)ccc23)cc1	–	D6	drug-resistant strain, blood stage	18
CCn1cc(-c2nc(C)no2)c(=O)c2cc(F)c(N3CCN(C)CC3)cc21	–	3D7	72 h, blood stage	4570
Cc1ccc(Nc2ccnc3cc(-c4ccc(S(=O)(=O)N5CCN(C)CC5)cc4)ccc23)cn1	–	D6	drug-resistant strain, blood stage	22
CCCNCC(O)COc1ccccc1C(=O)CCc1ccccc1 (centres unmarked)	SYBR Green	K1	drug-resistant strain, blood stage	920
C[C@H]1[C@@H](O)O[C@@H]2O[C@@]3(C)CC[C@H]4[C@H](C)CC[C@@H]1[C@@]24OO3	–	NF54	24 h, gametocyte	13.8
COc1ncc(Nc2ccnc3cc(-c4ccc(S(=O)(=O)N5CCN(C)CC5)cc4)ccc23)cn1	–	D6	drug-resistant strain, blood stage	50
CCn1cc(-c2nc(C)no2)c(=O)c2cc(F)c(N3CCCC3)cc21	–	3D7	72 h, blood stage	500
COc1cc(C(=O)N(C)C)ccc1-c1cc2nccc(-c3ccc4ccncc4c3)c2o1	–	3D7	72 h, blood stage	997
COc1ccc(Nc2ccnc3cc(Nc4ccnc(N5CCN(C)CC5)n4)ccc23)cc1Cl	–	D6	drug-resistant strain, blood stage	78
